Common to all, as to format: cell-based
The target of test [1] is T1, GABA-A receptor; alpha-3/beta-3/gamma-2 (Homo sapiens) (UniProt P18507+P28472+P34903). The test can be described thus: Efficacy was determined against Gamma-aminobutyric acid A receptor, alpha 3 expressed in Xenopus oocytes. The following applies: Oocyte. The method, boiled down: (§1)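 Cloned human α1β3γ2, α2β3γ2 or α3β3γ2 receptors transiently expressed in Xenopus oocytes; two-electrode voltage clamp; modulation of GABA EC20 current by a single test-compound concentration (nM, given per value); means ± SEM, n = 3-7.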

The target in test [2] is T2, GABA-A receptor; alpha-3/beta-3/gamma-2 (Homo sapiens, UniProt P18507+P28472+P34903).
T2 sequence (P18507 whole entry): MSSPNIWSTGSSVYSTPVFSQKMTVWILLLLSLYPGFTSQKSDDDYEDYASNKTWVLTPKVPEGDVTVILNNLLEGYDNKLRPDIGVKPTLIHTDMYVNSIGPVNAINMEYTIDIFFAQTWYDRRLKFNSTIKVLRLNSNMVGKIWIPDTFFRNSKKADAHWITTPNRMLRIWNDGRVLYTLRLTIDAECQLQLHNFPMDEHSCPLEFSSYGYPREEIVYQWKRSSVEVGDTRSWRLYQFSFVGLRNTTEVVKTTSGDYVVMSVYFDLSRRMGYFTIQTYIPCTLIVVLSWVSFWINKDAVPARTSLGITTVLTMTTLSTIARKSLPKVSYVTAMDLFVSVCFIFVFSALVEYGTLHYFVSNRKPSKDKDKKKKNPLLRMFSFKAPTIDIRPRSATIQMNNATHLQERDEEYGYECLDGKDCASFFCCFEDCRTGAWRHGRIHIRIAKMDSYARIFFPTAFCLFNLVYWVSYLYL
T2 sequence (P28472 whole entry): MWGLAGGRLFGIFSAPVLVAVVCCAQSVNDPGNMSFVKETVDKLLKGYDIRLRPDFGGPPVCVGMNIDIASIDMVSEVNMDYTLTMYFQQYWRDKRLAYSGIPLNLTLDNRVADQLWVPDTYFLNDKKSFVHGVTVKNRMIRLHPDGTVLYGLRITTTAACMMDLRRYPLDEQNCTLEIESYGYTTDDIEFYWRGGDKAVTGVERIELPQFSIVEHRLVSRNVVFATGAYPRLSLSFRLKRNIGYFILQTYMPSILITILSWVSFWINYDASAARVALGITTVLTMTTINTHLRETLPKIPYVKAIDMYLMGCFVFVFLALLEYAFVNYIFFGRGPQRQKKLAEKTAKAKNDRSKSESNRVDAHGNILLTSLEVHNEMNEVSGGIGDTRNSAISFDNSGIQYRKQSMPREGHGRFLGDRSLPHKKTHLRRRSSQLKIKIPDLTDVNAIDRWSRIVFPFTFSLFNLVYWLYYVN
T2 sequence (P34903 whole entry): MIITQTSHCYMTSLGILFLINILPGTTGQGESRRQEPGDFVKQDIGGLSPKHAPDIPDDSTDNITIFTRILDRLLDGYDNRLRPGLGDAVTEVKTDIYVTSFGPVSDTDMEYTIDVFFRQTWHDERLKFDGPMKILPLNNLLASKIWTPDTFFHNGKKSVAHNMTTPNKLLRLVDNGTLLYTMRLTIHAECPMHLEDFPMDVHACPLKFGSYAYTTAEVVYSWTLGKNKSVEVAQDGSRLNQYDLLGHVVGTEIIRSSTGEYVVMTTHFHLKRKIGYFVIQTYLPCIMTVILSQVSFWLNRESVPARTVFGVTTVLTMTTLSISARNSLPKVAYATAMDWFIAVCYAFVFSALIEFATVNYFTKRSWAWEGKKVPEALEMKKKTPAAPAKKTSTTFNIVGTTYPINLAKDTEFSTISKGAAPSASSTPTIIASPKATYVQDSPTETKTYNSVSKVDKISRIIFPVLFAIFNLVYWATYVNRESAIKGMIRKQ
The test can be described thus: In vitro binding affinity against Gamma-aminobutyric acid A receptor, alpha 3 expressed in L(tk) cells by displacement of [3H]Ro-151788. The gist of the method: (§2)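 Binding to cloned human α1β3γ2, α2β3γ2 or α3β3γ2 receptors stably expressed in L(tk-) cells, measured as displacement of [3H]Ro15-1788; means ± SEM, n = 3-7.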
In general terms: Loss of bound radioactivity is the signal in a displacement assay; it reports binding, not function.

The target of test [3] is T3, GABA-A receptor; alpha-1/beta-3/gamma-2 (Homo sapiens, UniProt P14867+P18507+P28472).
T3 sequence (P14867 whole entry): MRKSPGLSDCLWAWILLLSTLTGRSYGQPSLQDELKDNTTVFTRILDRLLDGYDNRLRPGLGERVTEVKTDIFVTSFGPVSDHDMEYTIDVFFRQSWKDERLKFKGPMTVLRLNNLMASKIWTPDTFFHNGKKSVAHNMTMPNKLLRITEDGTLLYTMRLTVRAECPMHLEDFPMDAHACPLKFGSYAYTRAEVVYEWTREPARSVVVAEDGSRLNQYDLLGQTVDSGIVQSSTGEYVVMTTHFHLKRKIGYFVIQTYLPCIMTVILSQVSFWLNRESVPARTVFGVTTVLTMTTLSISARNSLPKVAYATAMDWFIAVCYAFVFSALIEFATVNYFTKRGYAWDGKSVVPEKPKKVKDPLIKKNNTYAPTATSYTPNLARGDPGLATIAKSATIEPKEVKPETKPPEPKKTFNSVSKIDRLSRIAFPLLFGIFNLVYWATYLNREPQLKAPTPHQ
T3 sequence (P18507 whole entry): T2 sequence (P18507 whole entry)
T3 sequence (P28472 whole entry): T2 sequence (P28472 whole entry)
Put plainly: In vitro binding affinity against gamma-aminobutyric acid A receptor, alpha 1 expressed in L(tk) cells by displacement of [3H]Ro-151788. The method, boiled down:
as §2

The target of test [4] is T4, GABA-A receptor; alpha-1/beta-3/gamma-2 (Homo sapiens) (UniProt P14867+P18507+P28472). The test can be described thus: Efficacy was determined against gamma-aminobutyric acid A receptor, alpha 1 expressed in Xenopus oocytes. The following applies: Oocyte. The gist of the method: as §1
The target in test [5] is T1, GABA-A receptor; alpha-3/beta-3/gamma-2 (Homo sapiens). The test can be described thus: Efficacy against human GABA-A receptor alpha-3-beta-3-gamma-2 subunits expressed in L(tk-) cells by whole-cell patch-clamp. The method, boiled down: (§3)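 Whole-cell patch-clamp of L(tk-) cells stably expressing cloned human α1β3γ2, α2β3γ2 or α3β3γ2 receptors; full concentration-effect curves built; means ± SEM, n = 3-7.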
In general terms: Patch clamp records ionic current or voltage across a cell membrane.

Test [6] has as its target T2, GABA-A receptor; alpha-3/beta-3/gamma-2. Put plainly: In vitro displacement of [3H]Ro-151788 from human GABA-A receptor alpha-3-beta-3-gamma-2 subunits expressed in L(tk-) cells. The gist of the method:
as §2

The target in test [7] is T4, GABA-A receptor; alpha-1/beta-3/gamma-2 (Homo sapiens). Put plainly: Efficacy against human GABA-A receptor alpha-1-beta-3-gamma-2 subunits expressed in L(tk-) cells by whole-cell patch-clamp. The gist of the method:
as §3

Test [8] deals with T5, GABA-A receptor; alpha-2/beta-3/gamma-2 (Homo sapiens) (UniProt P18507+P28472+P47869). The test can be described thus: Efficacy against human GABA-A receptor alpha-2-beta-3-gamma-2 subunits expressed in L(tk-) cells by whole-cell patch-clamp. The gist of the method:
as §3

For test [9], the target named is T5, GABA-A receptor; alpha-2/beta-3/gamma-2 (Homo sapiens). The test can be described thus: Efficacy relative to GABA EC20 against human GABA-A receptor alpha-2-beta-3-gamma-2 subunits expressed in Xenopus oocytes. The following applies: Oocyte. The method, boiled down: as §1
The target of test [10] is T6, GABA-A receptor; alpha-2/beta-3/gamma-2 (Homo sapiens, UniProt P18507+P28472+P47869).
T6 sequence (P18507 whole entry): T2 sequence (P18507 whole entry)
T6 sequence (P28472 whole entry): T2 sequence (P28472 whole entry)
T6 sequence (P47869 whole entry): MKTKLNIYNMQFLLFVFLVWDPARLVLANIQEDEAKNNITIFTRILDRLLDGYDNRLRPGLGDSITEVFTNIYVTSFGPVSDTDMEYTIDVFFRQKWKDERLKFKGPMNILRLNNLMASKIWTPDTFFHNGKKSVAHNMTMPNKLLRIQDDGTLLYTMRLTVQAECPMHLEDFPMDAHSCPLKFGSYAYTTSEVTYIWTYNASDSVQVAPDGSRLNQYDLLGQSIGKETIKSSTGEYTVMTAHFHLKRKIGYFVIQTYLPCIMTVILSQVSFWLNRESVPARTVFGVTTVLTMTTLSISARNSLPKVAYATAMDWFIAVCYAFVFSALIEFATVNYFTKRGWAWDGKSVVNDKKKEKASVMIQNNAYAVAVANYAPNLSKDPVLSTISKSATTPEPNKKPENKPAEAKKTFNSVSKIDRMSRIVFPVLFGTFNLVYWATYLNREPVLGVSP
The test can be described thus: In vitro displacement of [3H]Ro-151788 from human GABA-A receptor alpha-2-beta-3-gamma-2 subunits expressed in L(tk-) cells. The gist of the method:
as §2

In general, Ki refers to a dissociation constant, usually derived from enzyme kinetics or from competition with a known ligand. Low values mean higher affinity, high ones lower affinity.

SMILES strings stand for the structures.

With `Oc1c2c(nn1-c1ccc(Cl)cc1)C1CN(Cc3ccncc3)CCC1N=C2` (centres undefined), the Efficacy amounted to 199% in [1] and 131% in [4]. Besides, the Ki in [2] was 0.56 nM; in test [3], 0.18 nM.

For the compound `O=C(Cc1cccnc1)N1CCC2N=Cc3c(nn(-c4ccc(Cl)cc4)c3O)C2C1` (centres undefined), the Efficacy in test [1] was 2.3%; in test [4] it was 49%. The Ki in test [2] came to 5.4 nM; in test [3] it was 3.15 nM.

For `Oc1c2c(nn1-c1ccc(Cl)cc1)C1CN(CC3CC3)CCC1N=C2` (centres undefined), the Efficacy in test [1] came to 123%; in [4], 111%. The Ki amounted to 7.45 nM in [2] and 0.45 nM in [3].

In the case of `Oc1c2c(nn1-c1ccc(Cl)cc1)C1CCCC1N=C2` (centres undefined), the Efficacy stood at 51% in test [1] and 19% in test [4]. Further, the Ki in test [2] stood at 1.12 nM; in [3], 0.44 nM.

In the case of `Oc1c2c(nn1-c1ccc(Cl)cc1)C1CCCCCC1N=C2` (centres undefined), the Efficacy was 87% in [1] and 23% in test [4]. For the same compound, the Ki in test [2] turned out to be 4.27 nM; in [3], 1.06 nM.

Consider `Oc1c2cnc3c(c2nn1-c1ccc(OC2CC2)cc1)CCCC3`, for which the Efficacy in test [5] is 54%; in test [1], 62%; in test [7], -4.3%; in [4], 19%. The results for the Ki in [6] and in test [3] were 2.19 nM and 1.13 nM, respectively.

As to `COc1ccc(-n2nc3c4c(ncc3c2O)CCCC4)cc1`, the Efficacy in test [1] was determined as 55%; in test [4], 15%. Also, the Ki in [2] came out at 0.61 nM; in test [3], 0.31 nM.

Consider `Oc1c2cnc3c(c2nn1-c1ccc(OC(F)F)cc1)CCCC3`, for which the Efficacy was 34% in [5], 56% in test [1], 2% in [7] and 21% in [4]. For the same compound, the Ki was 2.25 nM in [2] and 1 nM in test [3].

As to `Oc1c2c(nn1-c1ccc(OC(F)F)cc1)C1CSCCC1N=C2` (centres undefined), the figures for the Efficacy in test [1] and in [4] were 25% and 9%, respectively. In addition, the Ki was determined as 0.89 nM in test [2] and 0.38 nM in test [3].

In the case of `Oc1c2c(nn1-c1ccc(OC(F)F)cc1)C1COCCC1N=C2` (centres undefined), the figures for the Efficacy in test [1] and in test [4] were 32% and 11%, respectively. Besides, the inhibition constant (Ki) in [2] is 6.4 nM; in test [3], 1.55 nM.

As for `Oc1c2cnc3c(c2nn1-c1ccccn1)CCCC3`, the Efficacy in test [1] was -7%; in test [4], -39%. The Ki in test [2] worked out at 1.14 nM; in [3], 0.57 nM.

Turning to `Oc1c2cnc3c(c2nn1-c1ccc(OC(F)(F)F)cc1)CCCC3`, the values for the Efficacy in [1] and in test [4] were 35% and 14%, respectively. Moreover, the values for the Ki in [2] and in test [3] were 4.7 nM and 7.33 nM, respectively.

For the compound `O=c1c2c[nH]c3c(c-2nn1-c1ccc(Cl)cc1)CCCC3`, the Efficacy in test [8] amounted to 43%; in test [9], 61%; in test [5], 70%; in test [1], 93%; in [7] it was 17%; in [4], 12%. Also, the Ki is 1.03 nM in test [2], 0.77 nM in [10] and 0.19 nM in [3].

`Oc1c2cnc3c(c2nn1-c1ccc(OC2CCC2)cc1)CCCC3`: the Efficacy in test [1] turned out to be 36%; in test [4], 49%. In addition, the results for the Ki in test [2] and in test [3] were 2.55 nM and 1.3 nM, respectively.

For the compound `Oc1c2cnc3c(c2nn1-c1ccc(F)cc1)CCCC3`, the Efficacy in [1] is 33%; in test [4], -2%. Besides, the Ki in test [2] was 0.65 nM; in test [3], 0.29 nM.
